Laboratory results reported in ChEMBL document CHEMBL4229382, “Phenylthiazoles with tert-Butyl side chain: Metabolically stable with anti-biofilm activity” (Eur J Med Chem, 2018).
≈ marks a conversion by molar mass, not a printed value.

Assays:
Type in all cases: functional
[1] = test system: Staphylococcus aureus; assay: Antibacterial activity against methicillin-resistant Staphylococcus aureus 2658 RCMB after 18 hrs by broth microdilution assay
How it was run: (§1)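 Broth microdilution: inoculum from 0.5 McFarland suspension diluted to about 5 × 10^5 CFU/mL. Media were cation-adjusted Mueller-Hinton broth for staphylococci, brain heart infusion for E. faecium, and tryptone soya broth for E. faecalis, S. pneumoniae and L. monocytogenes.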

[2] = test system: Staphylococcus aureus; assay: Bactericidal activity against methicillin-sensitive Staphylococcus aureus NRS107 incubated fo 18 hrs followed by re-plating on tryptic soy agar plates at 37 degC for 18 hrs by broth microdilution assay; conditions: NRS107, 18 h
[3] = test system: Staphylococcus aureus; assay: Bactericidal activity against methicillin-resistant Staphylococcus aureus NRS385 incubated fo 18 hrs followed by re-plating on tryptic soy agar plates at 37 degC for 18 hrs by broth microdilution assay; conditions: NRS385, 18 h
[4] = test system: Staphylococcus aureus; assay: Antibacterial activity against vancomycin-resistant Staphylococcus aureus VRS10 after 18 hrs by broth microdilution assay; conditions: VRS10, 18 h; how it was run: as §1
[5] = test system: Staphylococcus aureus; assay: Antibacterial activity against methicillin-sensitive Staphylococcus aureus NRS107 after 18 hrs by broth microdilution assay; conditions: NRS107, 18 h; how it was run: as §1
[6] = test system: Staphylococcus aureus; assay: Antibacterial activity against methicillin-resistant Staphylococcus aureus NRS384 USA300 after 18 hrs by broth microdilution assay; conditions: NRS384 USA300, 18 h; how it was run: as §1
[7] = test system: Staphylococcus aureus; assay: Bactericidal activity against methicillin-resistant Staphylococcus aureus NRS123 USA400 incubated fo 18 hrs followed by re-plating on tryptic soy agar plates at 37 degC for 18 hrs by broth microdilution assay; conditions: NRS123 USA400, 18 h
[8] = test system: Staphylococcus aureus; assay: Bactericidal activity against vancomycin-resistant Staphylococcus aureus VRS10 incubated fo 18 hrs followed by re-plating on tryptic soy agar plates at 37 degC for 18 hrs by broth microdilution assay; conditions: VRS10, 18 h
[9] = test system: Staphylococcus aureus; assay: Antibacterial activity against methicillin-sensitive Staphylococcus aureus ATCC 6538 after 18 hrs by broth microdilution assay; conditions: ATCC 6538, 18 h; how it was run: as §1
[10] = test system: Staphylococcus aureus; assay: Bactericidal activity against methicillin-resistant Staphylococcus aureus NRS386 incubated fo 18 hrs followed by re-plating on tryptic soy agar plates at 37 degC for 18 hrs by broth microdilution assay; conditions: NRS386, 18 h
[11] = test system: Staphylococcus aureus; assay: Bactericidal activity against methicillin-sensitive Staphylococcus aureus ATCC 6538 incubated fo 18 hrs followed by re-plating on tryptic soy agar plates at 37 degC for 18 hrs by broth microdilution assay; conditions: ATCC 6538, 18 h
[12] = test system: Staphylococcus aureus; assay: Bactericidal activity against methicillin-resistant Staphylococcus aureus NRS119 incubated fo 18 hrs followed by re-plating on tryptic soy agar plates at 37 degC for 18 hrs by broth microdilution assay; conditions: NRS119, 18 h
[13] = test system: Staphylococcus aureus; assay: Antibacterial activity against methicillin-resistant Staphylococcus aureus NRS123 USA400 after 18 hrs by broth microdilution assay; conditions: NRS123 USA400, 18 h; how it was run: as §1
[14] = test system: Staphylococcus aureus; assay: Bactericidal activity against methicillin-resistant Staphylococcus aureus NRS384 USA300 incubated fo 18 hrs followed by re-plating on tryptic soy agar plates at 37 degC for 18 hrs by broth microdilution assay; conditions: NRS384 USA300, 18 h
[15] = test system: Staphylococcus aureus; assay: Antibacterial activity against vancomycin-resistant Staphylococcus aureus VRS12 after 18 hrs by broth microdilution assay; conditions: VRS12, 18 h; how it was run: as §1
[16] = test system: Staphylococcus aureus; assay: Bactericidal activity against vancomycin-resistant Staphylococcus aureus VRS12 incubated fo 18 hrs followed by re-plating on tryptic soy agar plates at 37 degC for 18 hrs by broth microdilution assay; conditions: VRS12, 18 h

Row | SMILES | MIC [1] | also measured
1 | CNC(=N)Nc1nccc(-c2sc(-c3ccc(C(C)(C)C)cc3)nc2C)n1 | 1.56 µg/mL (≈ 4.1 µM) | 
2 | Cc1nc(-c2ccc(C(C)(C)C)cc2)sc1-c1ccnc(N2CCC2)n1 | > 50 µg/mL | 
3 | Cc1nc(-c2ccc(C(C)(C)C)cc2)sc1-c1ccnc(N2CCOCC2)n1 | 25 µg/mL (≈ 63.4 µM) | 
4 | CNc1nccc(-c2sc(-c3ccc(C(C)(C)C)cc3)nc2C)n1 | 25 µg/mL (≈ 73.9 µM) | 
5 | Cc1nc(-c2ccc(C(C)(C)C)cc2)sc1-c1ccnc(N)n1 | 6.25 µg/mL (≈ 19.3 µM) | 
6 | Cc1nc(-c2ccc(C(C)(C)C)cc2)sc1-c1ccnc(N=C(N(C)C)N(C)C)n1 | > 50 µg/mL | 
7 | CC(=O)NC[C@H]1CN(c2ccc(N3CCOCC3)c(F)c2)C(=O)O1 [LINEZOLID] |  | MBC [2]: 16 µg/mL (≈ 47.4 µM); MBC [3]: 16 µg/mL (≈ 47.4 µM); MIC [4]: 1 µg/mL (≈ 2.96 µM); MIC [5]: 1 µg/mL (≈ 2.96 µM); MIC [6]: 1 µg/mL (≈ 2.96 µM); MBC [7]: 32 µg/mL (≈ 94.9 µM); MBC [8]: 64 µg/mL (≈ 190 µM); MIC [9]: 1 µg/mL (≈ 2.96 µM); MBC [10]: 64 µg/mL (≈ 190 µM); MBC [11]: 16 µg/mL (≈ 47.4 µM); MBC [12]: > 64 µg/mL; MIC [13]: 1 µg/mL (≈ 2.96 µM); MBC [14]: 32 µg/mL (≈ 94.9 µM); MIC [15]: 1 µg/mL (≈ 2.96 µM); MBC [16]: 64 µg/mL (≈ 190 µM)
8 | Cc1nc(-c2ccc(C(C)(C)C)cc2)sc1-c1ccnc(N2CC(O)C2)n1 | 6.25 µg/mL (≈ 16.4 µM) | 
9 | Cc1nc(-c2ccc(C(C)(C)C)cc2)sc1-c1ccnc(NN)n1 | 1.56 µg/mL (≈ 4.6 µM) | 
10 | Cc1nc(-c2ccc(C(C)(C)C)cc2)sc1-c1ccnc(N2CCCC2)n1 | > 50 µg/mL | 
11 | Cc1nc(-c2ccc(C(C)(C)C)cc2)sc1-c1ccnc(NC2CCCC2)n1 | > 50 µg/mL | 
12 | Cc1nc(-c2ccc(C(C)(C)C)cc2)sc1-c1ccnc(NC2CCCCC2)n1 | > 50 µg/mL | 
13 | CCNc1nccc(-c2sc(-c3ccc(C(C)(C)C)cc3)nc2C)n1 | > 50 µg/mL | 
14 | Cc1nc(-c2ccc(C(C)(C)C)cc2)sc1-c1ccnc(-c2cccnc2)n1 | > 50 µg/mL | 
15 | Cc1nc(-c2ccc(C(C)(C)C)cc2)sc1-c1ccnc(N(C)C)n1 | > 50 µg/mL | 
16 | Cc1nc(-c2ccc(C(C)(C)C)cc2)sc1-c1ccnc(NC(=N)N2CCCC2)n1 | 50 µg/mL (≈ 119 µM) | 
17 | Cc1nc(-c2ccc(C(C)(C)C)cc2)sc1-c1ccnc(NC(=N)N)n1 | 1.56 µg/mL (≈ 4.26 µM) | 
18 | Cc1nc(-c2ccc(C(C)(C)C)cc2)sc1-c1ccnc(NC(=N)N2CCN(C)CC2)n1 | 3.12 µg/mL (≈ 6.94 µM) | 
